This is an account of results in PMC4252766 (FEBS letters, 2014).

The subject of assay [1] is BRPF1 bromodomain. Particulars: ref [31]; cited from earlier work.
Assay [2] relates to BRPF1 bromodomain. The experiment in a line: X-ray crystallography of BRPF1 bromodomain with histone peptides. It counts as binding, human. As to conditions: co-crystal structures PDB 4QYL (H2AK5ac) and 4QYD (H4K12ac). The essentials: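 E. coli-expressed BRPF1 bromodomain (residues 629–742), gel-filtered into 20 mM Tris pH 8.0, 150 mM NaCl, 1 mM DTT; 2.3 mM protein + 5 mM peptide; drops at 4°C. H2AK5ac: 0.2 M NH₄SO₄, 0.1 M MES pH 6.5, 30% PEG MME 5,000, seeding, 1% propylene glycol. H4K12ac: 0.1 M HEPES pH 7.5, 10% PEG 6,000, 5% MPD. Flash-cooled, 100 K.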

Turning to SGRG Kac QGGKARA [H2AK5ac], in assay [1], the histone ligand preference entry was “preferentially binds”. Also, the “binding by x-ray crystallography” value in assay [2] is reported as “bind”.
Regarding GKGGKGLG Kac GGAKR [H4K12ac], in assay [1], the histone ligand preference entry is given as “preferentially binds”. Moreover, the “binding by x-ray crystallography” value in assay [2] is “bind”.
